The structures appear in SMILES notation.

Series [1] concerns MDA-MB-231. The experiment in a line: Induction of apoptosis in human MDA-MB-231 cells assessed as viable cells at 0.1 uM measured after 24 hrs by annexin V-FITC/propidium iodide staining based flow cytometry (reference value: 90.9%). Type of series: functional. To be noted: read-out: Activity. For orientation: A flow cytometer gives signals particle by particle.
In series [2] the test system is MDA-MB-231. The experiment in a line: Induction of apoptosis in human MDA-MB-231 cells assessed as early apoptotic cells at 0.1 uM measured after 24 hrs by annexin V-FITC/propidium iodide staining based flow cytometry (reference value: 1.49%). Type of series: functional.
The test system of series [3] is MDA-MB-231. The experiment in a line: Induction of apoptosis in human MDA-MB-231 cells assessed as late apoptotic cells at 0.1 uM measured after 24 hrs by annexin V-FITC/propidium iodide staining based flow cytometry (reference value: 2.84%). The series is classed as functional.
The test system of series [4] is MDA-MB-231. The experiment in a line: Induction of apoptosis in human MDA-MB-231 cells assessed as early apoptotic cells at 1 uM measured after 24 hrs by annexin V-FITC/propidium iodide staining based flow cytometry (reference value: 1.49%). The series is classed as functional.
For a further series, the system named is 4T1. The experiment in a line: Antitumor activity against mouse 4T1 cells implanted in mouse assessed as tumor growth inhibition at 2 mg/kg, ip administered daily for 12 days relative to control. To be noted: 4T1, ip, 288 h, time 12 day, read-out: TGI. The series is classed as functional. Put shortly: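 Orthotopic 4T1 tumor-bearing mice were randomized into four groups (n = 6) once tumors reached about 100 mm2. Groups received vehicle (saline), test compound at 1 or 2 mg/kg, or doxorubicin 1 mg/kg, all intraperitoneally every day. Tumor volume and body weight were measured daily. Inhibition ratio was computed against saline at study end, and tumors were weighed.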

A short description of series [5]: Toxicity in mouse implanted with mouse 4T1 cells assessed as increase in spleen size at 2 mg/kg, ip administered daily for 12 days measured post last dose. The series is classed as organism-based. The note with it: in vivo, 288 h, time 12 day. Put shortly: (§1)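 Orthotopic 4T1-bearing mice (n = 6 per group) were dosed i.p. daily with vehicle, compound at 1 or 2 mg/kg, or doxorubicin at 1 mg/kg. At the end of treatment, tumors and major organs (liver, spleen) were harvested and photographed. Sections were H&E stained and examined by microscope.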

Series [6] in a line: Toxicity in mouse implanted with mouse 4T1 cells assessed as increase in liver size at 2 mg/kg, ip administered daily for 12 days measured post last dose. The series is classed as organism-based. To be noted: in vivo, 288 h, time 12 day. In short, it runs like this:
as §1

A short description of series [7]: Toxicity in mouse implanted with mouse 4T1 cells assessed as extramedullary hematopoiesis in liver at 2 mg/kg, ip administered daily for 12 days measured post last dose by H and E staining based microscopic analysis. Type of series: organism-based. To be noted: in vivo, 288 h, time 12 day. In short, it runs like this:
as §1

Take `O=C1C=CC2(C=C1)OCC(=O)N2c1nc(-c2cccc3ccccc23)nn1-c1ccccc1`: the viability at 0.1 µM with MDA-MB-231 [1] turned out to be 90.8%. The Activity is recorded as 1.32% with MDA-MB-231 [2]; 2.69% in the series with MDA-MB-231 [3]; 22.2% in the series with MDA-MB-231 [4]; “Toxic” in series [5]; “Toxic” in series [6]; “Toxic” in series [7]. For the same compound, the inhibition in vivo at 2 mg/kg in the series on 4T1 came to 38.8%.

The values are drawn from ChEMBL document CHEMBL4732107, “Synthesis and anticancer activity evaluation of naphthalene-substituted triazole spirodienones” (Eur J Med Chem, 2021).
